# Activity calls are given as the source filed them. The calls are words filed in the database; no cut-off is given here.
# Legend:
# [1] = system: Escherichia coli; assay: Antimicrobial activity against Escherichia coli NCIM 2065 at 1000 ug/disk after 24 hrs by disk diffusion method; type: functional; conditions: NCIM 2065, 24 h, read-out: DIZ
# Procedure, shortened: (§1)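 Disc diffusion on Mueller–Hinton agar. 100 µl of bacterial suspension at 10⁸ CFU/ml is spread on the plate. Discs carry test compounds at two loadings, dissolved in DMSO; DMSO alone serves as negative control. Ofloxacin disc is the positive reference. Plates are incubated at 37 °C for 24 h, and the inhibition zone diameter is measured.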
# [2] = system: Escherichia coli; assay: Antimicrobial activity against Escherichia coli NCIM 2065 at 500 ug/disk after 24 hrs by disk diffusion method; type: functional; conditions: NCIM 2065, 24 h, read-out: DIZ; procedure, shortened: as §1
# [3] = system: Bacillus subtilis; assay: Antimicrobial activity against Bacillus subtilis NCIM 2063 at 500 ug/disk after 24 hrs by disk diffusion method; type: functional; procedure, shortened: as §1
# [4] = system: Bacillus subtilis; assay: Antimicrobial activity against Bacillus subtilis NCIM 2063 at 1000 ug/disk after 24 hrs by disk diffusion method; type: functional; conditions: NCIM 2063, 24 h, read-out: DIZ; procedure, shortened: as §1
# [5] = system: Bacillus cereus; assay: Antimicrobial activity against Bacillus cereus NCIM 2155 at 1000 ug/disk after 24 hrs by disk diffusion method; type: functional; conditions: NCIM 2155, 24 h, read-out: DIZ; procedure, shortened: as §1
# [6] = system: Aliivibrio fischeri; assay: Antimicrobial activity against Vibrio fischeri NCIM 2154 at 500 ug/disk after 24 hrs by disk diffusion method; type: functional; conditions: NCIM 2154, 24 h, read-out: DIZ
# Procedure, shortened: (§2)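 Disc diffusion. 100 µl of bacterial suspension at 10⁸ CFU/ml was spread on Mueller–Hinton agar. Discs loaded with test compound dissolved in DMSO were placed on the lawn, with a DMSO-only disc as negative control. Plates were incubated at 37 °C for 24 h, and the inhibition zone diameter was measured.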
# [7] = system: Rhodococcus corynebacterioides; assay: Antimicrobial activity against Corynebacterium rubrum NCIM 2252 at 500 ug/disk after 24 hrs by disk diffusion method; type: functional; conditions: Rhodococcoides corynebacterioides, NCIM 2252, 24 h; read-out: DIZ; procedure, shortened: as §1
# [8] = system: Salmonella typhimurium; assay: Antimicrobial activity against Salmonella Typhimurium NCIM 2501 at 1000 ug/disk after 24 hrs by disk diffusion method; type: functional, Salmonella enterica subsp. enterica serovar Typhimurium; conditions: Salmonella enterica, NCIM 2501, 24 h; read-out: DIZ; procedure, shortened: as §2
# [9] = system: Rhodococcus corynebacterioides; assay: Antimicrobial activity against Corynebacterium rubrum NCIM 2252 at 1000 ug/disk after 24 hrs by disk diffusion method; type: functional; conditions: Rhodococcoides corynebacterioides, NCIM 2252, 24 h; read-out: DIZ; procedure, shortened: as §1
# [10] = system: Staphylococcus; assay: Antimicrobial activity against Staphylococcus albus NCIM 2178 at 500 ug/disk after 24 hrs by disk diffusion method; type: functional; procedure, shortened: as §2
# [11] = system: Proteus vulgaris; assay: Antimicrobial activity against Proteus vulgaris NCIM 2027 at 500 ug/disk after 24 hrs by disk diffusion method; type: functional; procedure, shortened: as §1
# [12] = system: Proteus vulgaris; assay: Antimicrobial activity against Proteus vulgaris NCIM 2027 at 1000 ug/disk after 24 hrs by disk diffusion method; type: functional; procedure, shortened: as §1
# [13] = system: Aspergillus flavus; assay: Antimicrobial activity against Aspergillus flavus NCIM 902 at 1000 ug/disk after 72 hrs by disk diffusion method; type: functional; conditions: NCIM 902, 72 h, read-out: DIZ
# Procedure, shortened: (§3)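 Disc diffusion on Sabouraud's dextrose agar. 100 µl of fungal suspension at 10⁶ CFU/ml is spread on the plate. Discs carry test compounds at two loadings in DMSO; DMSO alone is the negative control. Clotrimazole disc is the positive reference. Plates are incubated at 27 °C for 72 h, and the zone of inhibition diameter is measured.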
# [14] = system: Rhodotorula mucilaginosa; assay: Antimicrobial activity against Rhodotorula rubra NCIM 3174 at 500 ug/disk after 72 hrs by disk diffusion method; type: functional; conditions: NCIM 3174, 72 h, read-out: DIZ
# Procedure, shortened: (§4)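 Fungal disc diffusion. 100 µl of suspension at 10⁶ CFU/ml was spread on Sabouraud's dextrose agar. Discs carrying test compound in DMSO were applied, with a DMSO-only disc as negative control. Plates were incubated at 27 °C for 72 h, and the zone of inhibition diameter was measured.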
# [15] = system: Rhodotorula mucilaginosa; assay: Antimicrobial activity against Rhodotorula rubra NCIM 3174 at 1000 ug/disk after 72 hrs by disk diffusion method; type: functional; conditions: NCIM 3174, 72 h, read-out: DIZ; procedure, shortened: as §4
# [16] = system: Aspergillus fumigatus; assay: Antimicrobial activity against Aspergillus fumigatus NCIM 902 at 500 ug/disk after 72 hrs by disk diffusion method; type: functional; procedure, shortened: as §3
# [17] = system: Aspergillus fumigatus; assay: Antimicrobial activity against Aspergillus fumigatus NCIM 902 at 1000 ug/disk after 72 hrs by disk diffusion method; type: functional; conditions: NCIM 902, 72 h, read-out: DIZ; procedure, shortened: as §3
# [18] = system: Aspergillus parasiticus; assay: Antimicrobial activity against Aspergillus parasiticus NCIM 904 at 500 ug/disk after 72 hrs by disk diffusion method; type: functional; conditions: NCIM 904, 72 h, read-out: DIZ; procedure, shortened: as §3
# [19] = system: Penicillium chrysogenum; assay: Antimicrobial activity against Penicillium chrysogenum NCIM 707 at 500 ug/disk after 72 hrs by disk diffusion method; type: functional; conditions: NCIM 707, 72 h, read-out: DIZ; procedure, shortened: as §3
# [20] = system: Penicillium chrysogenum; assay: Antimicrobial activity against Penicillium chrysogenum NCIM 707 at 1000 ug/disk after 72 hrs by disk diffusion method; type: functional; conditions: NCIM 707, 72 h, read-out: DIZ; procedure, shortened: as §3
# [21] = system: Klebsiella aerogenes; assay: Antimicrobial activity against Klebsiella aerogenes NCIM 2239 at 1000 ug/disk after 24 hrs by disk diffusion method; type: functional; conditions: NCIM 2239, 24 h, read-out: DIZ; procedure, shortened: as §1
# [22] = system: Klebsiella aerogenes; assay: Antimicrobial activity against Klebsiella aerogenes NCIM 2239 at 500 ug/disk after 24 hrs by disk diffusion method; type: functional; procedure, shortened: as §1
# [23] = system: Pseudomonas aeruginosa; assay: Antimicrobial activity against Pseudomonas aeruginosa NCIM 2200 at 500 ug/disk after 24 hrs by disk diffusion method; type: functional; procedure, shortened: as §2
# [24] = system: Aspergillus flavus; assay: Antimicrobial activity against Aspergillus flavus NCIM 902 after 72 hrs by serial dilution method; type: functional; conditions: NCIM 535, 72 h, in the assay text read “NCIM 535” for “NCIM 902”
# Procedure, shortened: (§5)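 MIC by broth dilution in Sabouraud's dextrose broth, only for fungi sensitive in disc diffusion. Two-fold serial dilutions of compounds are made in 1 ml broth per tube, range 3.9 to 1000. Inoculated tubes are incubated at 27 °C for 72 h.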
# [25] = system: Rhodotorula mucilaginosa; assay: Antimicrobial activity against Rhodotorula rubra NCIM 3174 after 72 hrs by serial dilution method; type: functional; conditions: NCIM 3174, 72 h
# Procedure, shortened: (§6)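 MIC by broth dilution in Sabouraud's dextrose broth, run only on fungi found sensitive in the disc assay. Twofold serial dilutions were made in 1 ml broth per tube, covering 3.9 to 1000. Inoculated tubes were incubated at 27 °C for 72 h.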
# [26] = system: Aspergillus parasiticus; assay: Antimicrobial activity against Aspergillus parasiticus NCIM 904 after 72 hrs by serial dilution method; type: functional; conditions: NCIM 904, 72 h; procedure, shortened: as §5
# [27] = system: Trichoderma viride; assay: Antimicrobial activity against Trichoderma viride NCIM 1195 after 72 hrs by serial dilution method; type: functional; conditions: NCIM 1195, 72 h; procedure, shortened: as §6
# [28] = system: Trichoderma viride; assay: Antimicrobial activity against Trichoderma viride NCIM 1195 at 500 ug/disk after 72 hrs by disk diffusion method; type: functional; conditions: NCIM 1195, 72 h, read-out: DIZ; procedure, shortened: as §4
# [29] = system: Trichoderma viride; assay: Antimicrobial activity against Trichoderma viride NCIM 1195 at 1000 ug/disk after 72 hrs by disk diffusion method; type: functional; conditions: NCIM 1195, 72 h, read-out: DIZ; procedure, shortened: as §4
# [30] = system: Escherichia coli; assay: Antimicrobial activity against Escherichia coli NCIM 2065 after 24 hrs by serial dilution method; type: functional; conditions: NCIM 2065, 24 h
# Procedure, shortened: (§7)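 Broth dilution MIC in nutrient broth, run only for organisms found sensitive in disc diffusion. Compounds are two-fold serially diluted in 1 ml sterile broth per tube, spanning 3.9 to 1000. Inoculated tubes are incubated at 37 °C for 24 h.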
# [31] = system: Bacillus subtilis; assay: Antimicrobial activity against Bacillus subtilis NCIM 2063 after 24 hrs by serial dilution method; type: functional; conditions: NCIM 2063, 24 h; procedure, shortened: as §7
# [32] = system: Aliivibrio fischeri; assay: Antimicrobial activity against Vibrio fischeri NCIM 2154 after 24 hrs by serial dilution method; type: functional; conditions: NCIM 2154, 24 h
smiles,measurement,setting,value
CC1(C)CC(=O)C2=C(C1)Nc1c(ccc3ccccc13)C2c1cccc(Cl)c1 (configuration not stated),zone of inhibition at 1000 µg/disc,[1],8 mm
same,zone of inhibition at 500 µg/disc,[2],7 mm
same,diameter of the inhibition zone (DIZ),[3],inactive
same,zone of inhibition at 1000 µg/disc,[4],9 mm
same,zone of inhibition at 1000 µg/disc,[5],10 mm
same,zone of inhibition at 500 µg/disc,[6],7 mm
same,zone of inhibition at 500 µg/disc,[7],7 mm
same,zone of inhibition at 1000 µg/disc,[8],10 mm
same,zone of inhibition at 1000 µg/disc,[9],8 mm
same,diameter of the inhibition zone (DIZ),[10],inactive
same,diameter of the inhibition zone (DIZ),[11],inactive
same,diameter of the inhibition zone (DIZ),[12],inactive
same,zone of inhibition at 1000 µg/disc,[13],10 mm
same,zone of inhibition at 500 µg/disc,[14],7 mm
same,zone of inhibition at 1000 µg/disc,[15],9 mm
same,diameter of the inhibition zone (DIZ),[16],inactive
same,zone of inhibition at 1000 µg/disc,[17],9 mm
same,zone of inhibition at 500 µg/disc,[18],11 mm
same,zone of inhibition at 500 µg/disc,[19],7 mm
same,zone of inhibition at 1000 µg/disc,[20],10 mm
same,zone of inhibition at 1000 µg/disc,[21],9 mm
same,diameter of the inhibition zone (DIZ),[22],inactive
same,diameter of the inhibition zone (DIZ),[23],inactive
same,MIC,[24],62.5 µg/mL
same,MIC,[25],62.5 µg/mL
same,MIC,[26],31.2 µg/mL
same,MIC,[27],15.6 µg/mL
same,zone of inhibition at 500 µg/disc,[28],10 mm
same,zone of inhibition at 1000 µg/disc,[29],13 mm
same,MIC,[30],125 µg/mL
same,MIC,[31],62.5 µg/mL
same,MIC,[32],125 µg/mL
